In brackets after ≈: the same amount, converted by molar mass.
Legend:
Type in all cases: functional
[1] = tested on: Escherichia coli; test: In vitro antibacterial activity was measured on gram negative bacteria Escherichia coli J3272 tet-C(efflux resistance) cell lines
[2] = tested on: Escherichia coli; test: In vitro antibacterial activity was measured on gram negative bacteria Escherichia coli UBMS 90-5 sensitive cell lines
In short: (§1)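 MIC by agar dilution on Mueller-Hinton II agar; inoculum (1–5) × 10^5 CFU/mL; antibiotic range 32–0.004 μg/mL; plates incubated 18 h at 35 °C in forced-air incubator. MIC taken as lowest concentration inhibiting growth. Tetracycline, minocycline and doxycycline run as standards in each assay.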

[3] = tested on: Escherichia coli; test: In vitro antibacterial activity was measured on gram negative bacteria Escherichia coli J3272 tet-D(efflux resistance) cell lines
[4] = tested on: Staphylococcus aureus; test: In vitro antibacterial activity was measured on gram positive bacteria Staphylococcus aureus UBMS 90-3 sensitive cell lines; in short: as §1
[5] = tested on: Escherichia coli; test: In vitro antibacterial activity was measured on gram negative bacteria Escherichia coli PRP-1 tet-a(efflux resistance) cell lines
[6] = tested on: Escherichia coli; test: In vitro antibacterial activity was measured on gram negative bacteria Escherichia coli UBMS 88-1 tet-B(efflux resistance) cell lines
[7] = tested on: Escherichia coli; test: In vitro antibacterial activity was measured on gram negative bacteria Escherichia coli UBMS 90-4 tet-M (ribosomal protection) cell lines
In short: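 Agar dilution MIC on Mueller-Hinton II agar. Inoculum (1–5) × 10^5 CFU/mL, drug range 32–0.004 μg/mL. Plates incubated 18 h at 35 °C in a forced-air incubator. MIC is the lowest concentration that inhibits growth. The strain panel covered tetracycline-sensitive and -resistant strains. Tetracycline, minocycline and doxycycline were run as standards in each assay.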

[8] = tested on: Staphylococcus aureus; test: In vitro antibacterial activity was measured on gram positive bacteria Staphylococcus aureus smith cell lines; in short: as §1
[9] = tested on: Staphylococcus aureus; test: In vitro antibacterial activity was measured on gram positive bacteria Staphylococcus aureus UBMS 90-1 tet-M (ribosomal protection) cell lines; in short: as §1
[10] = tested on: Staphylococcus aureus; test: In vitro antibacterial activity was measured on gram positive bacteria Staphylococcus aureus UBMS 88-7 tet-k(efflux resistance) cell lines

Structure (SMILES): CN[C@@H](CC(C)C)C(=O)Nc1ccc2c(c1O)C(=O)C1=C(O)[C@]3(O)C(O)=C(C(N)=O)C(=O)[C@@H](N(C)C)C3[C@@H](O)C1[C@H]2C (stereo not given in full)
- MIC [1]: 8 µg/mL (≈ 13.6 µM)
- MIC [2]: 4 µg/mL (≈ 6.82 µM)
- MIC [3]: 2 µg/mL (≈ 3.41 µM)
- MIC [4]: 1 µg/mL (≈ 1.7 µM)
- MIC [5]: 16 µg/mL (≈ 27.3 µM)
- MIC [6]: 8 µg/mL (≈ 13.6 µM)
- MIC [7]: 4 µg/mL (≈ 6.82 µM)
- MIC [8]: 2 µg/mL (≈ 3.41 µM)
- MIC [9]: 2 µg/mL (≈ 3.41 µM)

Structure (SMILES): CC(C)[C@H](N)C(=O)Nc1ccc2c(c1O)C(=O)C1=C(O)[C@]3(O)C(O)=C(C(N)=O)C(=O)[C@@H](N(C)C)C3[C@@H](O)C1[C@H]2C (stereo not given in full)
- MIC [10]: 8 µg/mL (≈ 14.3 µM)
- MIC [1]: 8 µg/mL (≈ 14.3 µM)
- MIC [2]: 2 µg/mL (≈ 3.58 µM)
- MIC [3]: 1 µg/mL (≈ 1.79 µM)
- MIC [4]: 0.5 µg/mL (≈ 0.895 µM)
- MIC [5]: 32 µg/mL (≈ 57.3 µM)
- MIC [6]: 4 µg/mL (≈ 7.16 µM)
- MIC [7]: 2 µg/mL (≈ 3.58 µM)
- MIC [8]: 1 µg/mL (≈ 1.79 µM)
- MIC [9]: 2 µg/mL (≈ 3.58 µM)

Structure (SMILES): C[C@H]1c2ccc(NC(=O)[C@@H](N)CC3CCCCC3)c(O)c2C(=O)C2=C(O)[C@]3(O)C(O)=C(C(N)=O)C(=O)[C@@H](N(C)C)C3[C@@H](O)C21 (stereo not given in full)
- MIC [10]: 2 µg/mL (≈ 3.26 µM)
- MIC [1]: 8 µg/mL (≈ 13.1 µM)
- MIC [2]: 4 µg/mL (≈ 6.53 µM)
- MIC [3]: 2 µg/mL (≈ 3.26 µM)
- MIC [4]: 0.5 µg/mL (≈ 0.816 µM)
- MIC [5]: 8 µg/mL (≈ 13.1 µM)
- MIC [6]: 8 µg/mL (≈ 13.1 µM)
- MIC [7]: 4 µg/mL (≈ 6.53 µM)
- MIC [8]: 1 µg/mL (≈ 1.63 µM)
- MIC [9]: 8 µg/mL (≈ 13.1 µM)

Structure (SMILES): CC(C)C[C@H](N)C(=O)Nc1ccc2c(c1O)C(=O)C1=C(O)[C@]3(O)C(O)=C(C(N)=O)C(=O)[C@@H](N(C)C)C3CC1C2 (stereo not given in full)
- MIC [1]: 4 µg/mL (≈ 7.37 µM)
- MIC [2]: 2 µg/mL (≈ 3.69 µM)
- MIC [3]: 1 µg/mL (≈ 1.84 µM)
- MIC [4]: 1 µg/mL (≈ 1.84 µM)
- MIC [5]: 4 µg/mL (≈ 7.37 µM)
- MIC [6]: 4 µg/mL (≈ 7.37 µM)
- MIC [7]: 2 µg/mL (≈ 3.69 µM)
- MIC [8]: 2 µg/mL (≈ 3.69 µM)
- MIC [9]: 1 µg/mL (≈ 1.84 µM)

Structure (SMILES): CC[C@H](C)[C@H](N)C(=O)Nc1ccc2c(c1O)C(=O)C1=C(O)[C@]3(O)C(O)=C(C(N)=O)C(=O)[C@@H](N(C)C)C3[C@@H](O)C1[C@H]2C (stereo not given in full)
- MIC [10]: 2 µg/mL (≈ 3.49 µM)
- MIC [1]: 4 µg/mL (≈ 6.99 µM)
- MIC [2]: 1 µg/mL (≈ 1.75 µM)
- MIC [3]: 0.5 µg/mL (≈ 0.873 µM)
- MIC [4]: 0.25 µg/mL (≈ 0.437 µM)
- MIC [5]: 16 µg/mL (≈ 27.9 µM)
- MIC [6]: 2 µg/mL (≈ 3.49 µM)
- MIC [7]: 1 µg/mL (≈ 1.75 µM)
- MIC [8]: 1 µg/mL (≈ 1.75 µM)
- MIC [9]: 1 µg/mL (≈ 1.75 µM)

Structure (SMILES): C[C@H]1c2ccc(NC(=O)[C@@H](N)Cc3ccccc3)c(O)c2C(=O)C2=C(O)[C@]3(O)C(O)=C(C(N)=O)C(=O)[C@@H](N(C)C)C3[C@@H](O)C21 (stereo not given in full)
- MIC [10]: 4 µg/mL (≈ 6.59 µM)
- MIC [2]: 4 µg/mL (≈ 6.59 µM)
- MIC [3]: 1 µg/mL (≈ 1.65 µM)
- MIC [4]: 0.5 µg/mL (≈ 0.824 µM)
- MIC [5]: 8 µg/mL (≈ 13.2 µM)
- MIC [7]: 2 µg/mL (≈ 3.3 µM)
- MIC [8]: 0.25 µg/mL (≈ 0.412 µM)
- MIC [9]: 1 µg/mL (≈ 1.65 µM)

Structure (SMILES): C[C@H]1c2ccc(NC(=O)[C@H](N)Cc3ccccc3)c(O)c2C(=O)C2=C(O)[C@]3(O)C(O)=C(C(N)=O)C(=O)[C@@H](N(C)C)C3[C@@H](O)C21 (stereo not given in full)
- MIC [10]: 16 µg/mL (≈ 26.4 µM)
- MIC [2]: 4 µg/mL (≈ 6.59 µM)
- MIC [3]: 1 µg/mL (≈ 1.65 µM)
- MIC [4]: 1 µg/mL (≈ 1.65 µM)
- MIC [5]: 16 µg/mL (≈ 26.4 µM)
- MIC [7]: 2 µg/mL (≈ 3.3 µM)
- MIC [8]: 0.5 µg/mL (≈ 0.824 µM)
- MIC [9]: 8 µg/mL (≈ 13.2 µM)

Structure (SMILES): C[C@H]1c2ccc(NC(=O)[C@@H]3CCCN3)c(O)c2C(=O)C2=C(O)[C@]3(O)C(O)=C(C(N)=O)C(=O)[C@@H](N(C)C)C3[C@@H](O)C21 (stereo not given in full)
- MIC [1]: 8 µg/mL (≈ 14.4 µM)
- MIC [2]: 2 µg/mL (≈ 3.59 µM)
- MIC [3]: 1 µg/mL (≈ 1.8 µM)
- MIC [4]: 1 µg/mL (≈ 1.8 µM)
- MIC [5]: 16 µg/mL (≈ 28.7 µM)
- MIC [6]: 4 µg/mL (≈ 7.19 µM)
- MIC [7]: 2 µg/mL (≈ 3.59 µM)
- MIC [8]: 2 µg/mL (≈ 3.59 µM)
- MIC [9]: 4 µg/mL (≈ 7.19 µM)

Structure (SMILES): CC(C)C[C@H](N)C(=O)Nc1ccc2c(c1O)C(=O)C1=C(O)[C@]3(O)C(O)=C(C(N)=O)C(=O)[C@@H](N(C)C)C3[C@@H](O)C1[C@H]2C (stereo not given in full)
- MIC [10]: 2 µg/mL (≈ 3.49 µM)
- MIC [1]: 4 µg/mL (≈ 6.99 µM)
- MIC [2]: 1 µg/mL (≈ 1.75 µM)
- MIC [4]: 0.5 µg/mL (≈ 0.873 µM)
- MIC [5]: 16 µg/mL (≈ 27.9 µM)
- MIC [6]: 2 µg/mL (≈ 3.49 µM)
- MIC [7]: 1 µg/mL (≈ 1.75 µM)
- MIC [8]: 0.5 µg/mL (≈ 0.873 µM)
- MIC [9]: 1 µg/mL (≈ 1.75 µM)

Structure (SMILES): CN(C)CC(=O)Nc1cc(N(C)C)c2c(c1O)C(=O)C1=C(O)[C@]3(O)C(O)=C(C(N)=O)C(=O)[C@@H](N(C)C)[C@@H]3CC1C2 (stereo not given in full)
- MIC [10]: 2 µg/mL (≈ 3.59 µM)
- MIC [1]: 2 µg/mL (≈ 3.59 µM)
- MIC [2]: 0.25 µg/mL (≈ 0.448 µM)
- MIC [4]: 0.25 µg/mL (≈ 0.448 µM)
- MIC [5]: 2 µg/mL (≈ 3.59 µM)
- MIC [6]: 0.5 µg/mL (≈ 0.897 µM)
- MIC [7]: 0.25 µg/mL (≈ 0.448 µM)
- MIC [8]: 0.25 µg/mL (≈ 0.448 µM)
- MIC [9]: 0.5 µg/mL (≈ 0.897 µM)

Structure (SMILES): CCN(CC)CC(=O)Nc1ccc2c(c1O)C(=O)C1=C(O)[C@]3(O)C(O)=C(C(N)=O)C(=O)[C@@H](N(C)C)C3[C@@H](O)C1[C@H]2C (stereo not given in full)
- MIC [10]: 1 µg/mL (≈ 1.75 µM)
- MIC [1]: 2 µg/mL (≈ 3.49 µM)
- MIC [2]: 0.5 µg/mL (≈ 0.873 µM)
- MIC [4]: 0.12 µg/mL (≈ 0.21 µM)
- MIC [5]: 4 µg/mL (≈ 6.99 µM)
- MIC [6]: 1 µg/mL (≈ 1.75 µM)
- MIC [7]: 0.5 µg/mL (≈ 0.873 µM)
- MIC [8]: 0.25 µg/mL (≈ 0.437 µM)
- MIC [9]: 2 µg/mL (≈ 3.49 µM)

Reference: ChEMBL document CHEMBL1127343, “"Glycylcyclines". 3. 9-Aminodoxycyclinecarboxamides” (1994)
